Data reported in ChEMBL document CHEMBL5257120 (Bioorg Med Chem, 2023).
Activity calls are given as the source filed them. The rule behind the calls is not given here.

Assays:
[1] = Antiinflammatory activity in mouse peritoneal macrophage assessed as inhibition of LPS-induced TNFalpha production at 1 ug/ml relative to control; type: functional; design: scale not given: the % may be the effect or the level left; settings: dose 1 µg/ml
Homo sapiens = species: Homo sapiens; test: Selectivity ratio, ratio of inhibition of HDAC in human HeLa nuclear extract assessed as residual activity to inhibition of human recombinant HDAC6 assessed as residual activity
Procedure, shortened: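 Compounds at 20 μM tested by fluorometric assay on HeLa nuclear extract (class I/II HDACs) and on human recombinant HDAC6. Residual activity is expressed relative to untreated control. Selectivity is the ratio of PanHDAC to HDAC6 residual activity: ≥7 high, 2.5–6.9 moderate, <2.5 low.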

[2] = Antiinflammatory activity in mouse peritoneal macrophage assessed as inhibition of LPS-induced IL6 production at 10 ug/ml relative to control; type: functional; design: scale not given: the % may be the effect or the level left; settings: dose 10 µg/ml
Tubulin (Homo sapiens) [3] = target: T1, Tubulin (Homo sapiens) (UniProt P68371+Q9H4B7+P0DPH7+P68366+Q13509+Q71U36+P04350+Q3ZCM7+P07437+P68363+Q9BQE3+Q6PEY2+Q13885+Q9BVA1+Q9BUF5); test: Induction of microtubule stabilization (unknown origin) at 1 to 5 uM; type: protein-complex assay; settings: dose 1-5 µM
[4] = Antiinflammatory activity in mouse peritoneal macrophage assessed as inhibition of LPS-induced TNFalpha production at 10 ug/ml relative to control; type: functional; design: scale not given: the % may be the effect or the level left; settings: dose 10 µg/ml
K562 [5] = test: Induction of cell cycle arrest in human K562 cells assessed as S phase arrest at 1.625 to 6.5 uM incubated for 24 hrs by propidium iodide staining based method; type: functional; settings: dose 1.625-6.5 µM
[6] = Cytotoxicity against african green monkey Vero cells incubated for 72 hrs by Sulphorhodamine assay; type: toxicity, cell-based; settings: African green monkey (Chlorocebus sabaeus)
[7] = Antiinflammatory activity in mouse peritoneal macrophage assessed as reduction in LPS-induced TNFalpha production at 1 ug/ml; type: functional; settings: dose 1 µg/ml
MDA-MB-231 [8] = test: Cytotoxicity against human MDA-MB-231 cells incubated for 72 hrs by Sulphorhodamine assay; type: functional, cell-based; settings: MDA-MB-231, 72 h
Tubulin (Homo sapiens) [9] = target: T1, Tubulin (Homo sapiens); test: Induction of microtubule stabilization in human HeLa cells assessed as effect on cellular cytoskeletal network of tubulin at 5 to 10 uM incubated for 4 hrs by Alexa Fluor 488 staining based confocal microscopic analysis; type: cell-based; settings: dose 5-10 µM
Procedure, shortened: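 HeLa cells treated for 4 h at 5 and 10 μM. Microtubules immunostained with Alexa Fluor 488-conjugated anti-β-tubulin and imaged by confocal microscopy with a 60× Plan Apochromat objective. References: paclitaxel 5 nM, podophyllotoxin 5 μM.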

[10] = Antiinflammatory activity in mouse peritoneal macrophage assessed as inhibition of LPS-induced IL6 production at 1 ug/ml relative to control; type: functional; design: scale not given: the % may be the effect or the level left; settings: dose 1 µg/ml
MCF7 = test: Cytotoxicity against human MCF7 cells incubated for 72 hrs by Sulphorhodamine assay; type: functional, cell-based; settings: MCF7, 72 h
MDA-MB-231 [11] = test: Induction of cell cycle arrest in human MDA-MB-231 cells assessed as S phase arrest at 1.625 to 6.5 uM incubated for 24 hrs by propidium iodide staining based method; type: functional; settings: dose 1.625-6.5 µM
[12] = Antiinflammatory activity in mouse peritoneal macrophage assessed as reduction in LPS-induced TNFalpha production at 10 ug/ml; type: functional; settings: dose 10 µg/ml
[13] = Antiinflammatory activity in mouse peritoneal macrophage assessed as reduction in LPS-induced IL6 production at 1 ug/ml; type: functional; settings: dose 1 µg/ml
[14] = Antiinflammatory activity in mouse peritoneal macrophage assessed as reduction in LPS-induced IL6 production at 10 ug/ml; type: functional; settings: dose 10 µg/ml
K562 [15] = test: Cytotoxicity against human K562 cells incubated for 72 hrs by Sulphorhodamine assay; type: functional, cell-based; settings: K562, 72 h
[16] = Selectivity index, ratio of IC50 for african green monkey Vero cells to IC50 for human K562 cells; type: toxicity; settings: Vero cells versus K562 cells, read-out: Ratio IC50
Tubulin (Homo sapiens) [17] = target: T1, Tubulin (Homo sapiens); test: Induction of microtubule stabilization (unknown origin) at 5 uM; type: protein-complex assay
MDA-MB-231 [18] = test: Induction of cell cycle arrest in human MDA-MB-231 cells assessed as S phase arrest at 0.285 to 1.14 uM incubated for 24 hrs by propidium iodide staining based method; type: functional; settings: dose 0.285-1.14 µM

SMILES	Ratio (Homo sapiens)	IC50 at 72 h [6] [µM]	IC50 (MDA-MB-231 [8]) [µM]	IC50 (MCF7) [µM]	IC50 (K562 [15]) [µM]	selectivity ratio [16]	other results
COc1cc(C2c3c(cc(OC)c(OC)c3OC)C(=O)C2Cc2ccc(CCC(=O)NO)cc2)cc(OC)c1OC (stereo not drawn)	2.5	76.2	20.7	52.3	51.9	1.47	
CC(=O)O[C@H]1C(=O)[C@@]2(C)[C@H]([C@H](OC(=O)c3ccccc3)[C@]3(O)C[C@H](OC(=O)[C@H](O)[C@@H](NC(=O)c4ccccc4)c4ccccc4)C(C)=C1C3(C)C)[C@]1(OC(C)=O)CO[C@@H]1C[C@@H]2O							Activity (Tubulin (Homo sapiens) [17]): Active
COc1cccc2c1C(=O)c1c(O)c3c(c(O)c1C2=O)C[C@@](O)(C(=O)CO)C[C@@H]3O[C@H]1C[C@H](N)[C@H](O)[C@H](C)O1 [DOXORUBICIN]		1.87	0.57		5.23		Activity (MDA-MB-231 [18]): Active
COc1ccc2c(c1)CC(Cc1ccc(CCC(=O)NO)cc1)C2=O (stereo not drawn)		114	> 100	93.9	61.8	1.85	
COc1cc(C2/C(=C/c3ccc(C(=O)NO)cc3)C(=O)c3cc(OC)c(OC)c(OC)c32)cc(OC)c1OC (stereo not drawn)	inactive	72.2	> 100	60.1	47.7	1.51	
CC/C(=C(\c1ccccc1)c1ccc(OCCN(C)C)cc1)c1ccccc1 [TAMOXIFEN]		36.2	18.5				
COc1cc(C2c3c(cc(OC)c(OC)c3OC)C(=O)C2Cc2ccc(C(=O)NO)cc2)cc(OC)c1OC (stereo not drawn)	> 7	91.8	> 100	87.5	36.8	2.5	
CN1CCc2c(c3ccccc3n2Cc2ccc(C(=O)NO)cc2)C1 [TUBASTATIN A]					2.07		
COc1ccc2c(c1)CC(Cc1ccc(C(=O)NO)cc1)C2=O (stereo not drawn)		55.5	28.8	55.2	18.6	2.99	
C[C@@H]1C[C@H]2[C@@H]3CCC4=CC(=O)C=C[C@]4(C)[C@@]3(F)[C@@H](O)C[C@]2(C)[C@@]1(O)C(=O)CO [DEXAMETHASONE]							Activity [1]: 52.82%; Activity [7]: 581.27 pg/mL; Activity [10]: 40.5%; Activity [13]: 1792.75 pg/mL
COc1cc2c(cc1OC)C(=O)C(Cc1ccc(CCC(=O)NO)cc1)C2 (stereo not drawn)		48.7	32.6	51.7	30.4	1.6	
COc1cc([C@@H]2c3cc4c(cc3[C@H](O)[C@H]3COC(=O)[C@H]23)OCO4)cc(OC)c1OC [PODOFILOX]			20.2	10	18.4		
COc1cc2c(cc1OC)C(=O)C(Cc1ccc(C(=O)NO)cc1)C2 (stereo not drawn)		193	> 100	> 100	> 100		

More lines, main results first:

Ratio (Homo sapiens)	SMILES	IC50 at 72 h [6] [µM]	IC50 (MDA-MB-231 [8]) [µM]	IC50 (MCF7) [µM]	IC50 (K562 [15]) [µM]	selectivity ratio [16]	other results
> 7	COc1cc(C2/C(=C/c3ccc(OCCCC(=O)NO)cc3)C(=O)c3cc(OC)c(OC)c(OC)c32)cc(OC)c1OC (stereo not drawn)	47.2	3.25	49.7	1.66	28.4	Activity [1]: 12.34%; Activity [2]: 12.11%; Activity (Tubulin (Homo sapiens) [3]): Active; Activity [4]: 15.04%; Activity (K562 [5]): Active; Activity [7]: 1180.12 pg/mL; Activity (Tubulin (Homo sapiens) [9]): Active; Activity [10]: 9.38%; Activity (MDA-MB-231 [11]): Active; Activity [12]: 1046.79 pg/mL; Activity [13]: 2730.53 pg/mL; Activity [14]: 2648.31 pg/mL
inactive	COc1cc2c(cc1OC)C(=O)/C(=C\c1ccc(/C=C/C(=O)NO)cc1)C2	129	> 100	> 100	> 100	> 1	
> 7	COc1cc2c(cc1OC)C(=O)/C(=C\c1ccc(C(=O)NOCc3ccccc3)cc1)C2						
> 7	COc1ccc2c(c1)C/C(=C/c1ccc(C(=O)NOCc3ccccc3)cc1)C2=O						
> 7	COc1cc2c(cc1OC)C(=O)/C(=C\c1ccc(C(=O)NO)cc1)C2	88.4	> 100	> 100	46.9	1.88	
2.5	COc1ccc2c(c1)C/C(=C/c1ccc(/C=C/C(=O)NOCc3ccccc3)cc1)C2=O						
inactive	COc1cc(C2/C(=C/c3ccc(/C=C/C(=O)NOC(C)=O)cc3)C(=O)c3cc(OC)c(OC)c(OC)c32)cc(OC)c1OC (stereo not drawn)	47.5	19.1	75	23.6	2.01	
2.5	COc1cc2c(cc1OC)C(=O)/C(=C\c1ccc(/C=C/C(=O)NOCc3ccccc3)cc1)C2						
> 7	COc1ccc2c(c1)C/C(=C/c1ccc(/C=C/C(=O)NO)cc1)C2=O	100	> 100	97.5	> 100	≤ 1	
